Source: ChEMBL document CHEMBL4602702, “Red-Emitting Dibenzodiazepinone Derivatives as Fluorescent Dualsteric Probes for the Muscarinic Acetylcholine M2 Receptor” (J Med Chem, 2020)
Activity calls are given as the source filed them. The rule behind the calls is not given here.

Tests used:
[1] = molecular target: T1, Muscarinic acetylcholine receptor M2 (Homo sapiens, UniProt P08172); assay: Displacement of [3H]-NMS from human muscarinic M2 receptor stably expressed in CHO-K9 cells by radioligand competitive binding assay; format: cell-based
T1 sequence (P08172 whole entry): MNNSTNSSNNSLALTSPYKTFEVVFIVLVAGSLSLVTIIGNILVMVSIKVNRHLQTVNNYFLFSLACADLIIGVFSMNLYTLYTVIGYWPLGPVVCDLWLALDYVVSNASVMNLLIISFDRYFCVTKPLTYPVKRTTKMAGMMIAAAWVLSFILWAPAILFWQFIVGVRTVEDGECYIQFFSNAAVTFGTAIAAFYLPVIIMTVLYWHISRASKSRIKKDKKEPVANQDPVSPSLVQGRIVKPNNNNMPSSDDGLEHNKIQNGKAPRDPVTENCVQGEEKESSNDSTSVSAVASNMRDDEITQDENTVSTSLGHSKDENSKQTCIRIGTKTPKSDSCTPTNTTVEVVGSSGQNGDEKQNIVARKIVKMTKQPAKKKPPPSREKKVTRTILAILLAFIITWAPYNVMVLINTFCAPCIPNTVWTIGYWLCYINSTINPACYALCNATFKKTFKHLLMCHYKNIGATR
How it was run: (§1)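 Equilibrium competition binding at live CHO-hMxR cells with [3H]NMS at M1 0.2, M2 0.2, M3 0.2, M4 0.1, M5 0.3 nM. […] Four-parameter logistic fit converted to pKi; at least three experiments in triplicate (some two).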

[2] = molecular target: Muscarinic acetylcholine receptor M3 (Homo sapiens, UniProt P20309); assay: Displacement of [3H]-NMS from human muscarinic M3 receptor stably expressed in CHO-K9 cells by radioligand competitive binding assay; format: cell-based; how it was run: as §1
Sequence of Muscarinic acetylcholine receptor M3 (P20309 whole entry): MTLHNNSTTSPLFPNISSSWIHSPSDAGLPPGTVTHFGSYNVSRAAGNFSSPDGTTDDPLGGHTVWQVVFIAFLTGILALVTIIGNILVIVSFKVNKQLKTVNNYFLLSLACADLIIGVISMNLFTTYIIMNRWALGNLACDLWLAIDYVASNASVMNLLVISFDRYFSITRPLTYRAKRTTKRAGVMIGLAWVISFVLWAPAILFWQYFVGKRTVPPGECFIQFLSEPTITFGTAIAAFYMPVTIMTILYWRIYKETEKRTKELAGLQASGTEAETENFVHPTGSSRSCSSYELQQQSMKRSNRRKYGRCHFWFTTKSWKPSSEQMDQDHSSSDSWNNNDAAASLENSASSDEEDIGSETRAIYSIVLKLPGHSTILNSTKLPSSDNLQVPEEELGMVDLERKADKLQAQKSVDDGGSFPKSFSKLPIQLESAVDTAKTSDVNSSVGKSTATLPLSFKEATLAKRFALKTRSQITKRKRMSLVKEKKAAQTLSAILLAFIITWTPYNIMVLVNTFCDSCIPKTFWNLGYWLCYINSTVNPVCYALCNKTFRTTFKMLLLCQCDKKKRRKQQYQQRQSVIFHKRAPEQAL

[3] = molecular target: T2, Muscarinic acetylcholine receptor M1 (Homo sapiens, UniProt P11229); assay: Displacement of [3H]-NMS from human muscarinic M1 receptor stably expressed in CHO-K9 cells by radioligand competitive binding assay; format: cell-based; how it was run: as §1
T2 sequence (P11229 whole entry): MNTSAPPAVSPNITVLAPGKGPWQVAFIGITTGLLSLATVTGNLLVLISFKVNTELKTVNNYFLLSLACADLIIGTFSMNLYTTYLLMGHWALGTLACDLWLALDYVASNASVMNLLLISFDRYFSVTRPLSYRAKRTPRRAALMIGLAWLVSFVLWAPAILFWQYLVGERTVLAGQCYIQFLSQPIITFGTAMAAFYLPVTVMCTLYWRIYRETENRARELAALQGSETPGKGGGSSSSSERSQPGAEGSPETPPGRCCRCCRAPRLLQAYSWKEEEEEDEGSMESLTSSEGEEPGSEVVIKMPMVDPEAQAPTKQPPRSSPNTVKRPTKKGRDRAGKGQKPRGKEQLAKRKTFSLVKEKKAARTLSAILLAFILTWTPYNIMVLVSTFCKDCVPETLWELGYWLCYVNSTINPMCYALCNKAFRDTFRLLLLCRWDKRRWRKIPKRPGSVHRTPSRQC

[4] = molecular target: T3, Muscarinic acetylcholine receptor M5 (Homo sapiens, UniProt P08912); assay: Displacement of [3H]-NMS from human muscarinic M5 receptor stably expressed in CHO-K9 cells by radioligand competitive binding assay; format: cell-based; how it was run: as §1
T3 sequence (P08912 whole entry): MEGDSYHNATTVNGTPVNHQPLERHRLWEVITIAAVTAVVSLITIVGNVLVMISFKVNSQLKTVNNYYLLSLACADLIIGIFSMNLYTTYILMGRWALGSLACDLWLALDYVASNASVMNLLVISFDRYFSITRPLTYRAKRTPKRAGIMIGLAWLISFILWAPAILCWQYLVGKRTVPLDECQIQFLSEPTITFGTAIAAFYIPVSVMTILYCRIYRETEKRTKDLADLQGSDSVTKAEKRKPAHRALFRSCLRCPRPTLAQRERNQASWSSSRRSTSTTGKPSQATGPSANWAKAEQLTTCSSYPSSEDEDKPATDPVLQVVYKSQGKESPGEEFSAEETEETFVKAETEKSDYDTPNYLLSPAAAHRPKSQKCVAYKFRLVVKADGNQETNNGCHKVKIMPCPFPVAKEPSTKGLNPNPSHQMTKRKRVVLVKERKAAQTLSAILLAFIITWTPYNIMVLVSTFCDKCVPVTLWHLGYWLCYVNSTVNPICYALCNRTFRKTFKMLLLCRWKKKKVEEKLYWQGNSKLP

[5] = molecular target: T4, Muscarinic acetylcholine receptor M4 (Homo sapiens, UniProt P08173); assay: Displacement of [3H]-NMS from human muscarinic M4 receptor stably expressed in CHO-K9 cells by radioligand competitive binding assay; format: cell-based; how it was run: as §1
T4 sequence (P08173 whole entry): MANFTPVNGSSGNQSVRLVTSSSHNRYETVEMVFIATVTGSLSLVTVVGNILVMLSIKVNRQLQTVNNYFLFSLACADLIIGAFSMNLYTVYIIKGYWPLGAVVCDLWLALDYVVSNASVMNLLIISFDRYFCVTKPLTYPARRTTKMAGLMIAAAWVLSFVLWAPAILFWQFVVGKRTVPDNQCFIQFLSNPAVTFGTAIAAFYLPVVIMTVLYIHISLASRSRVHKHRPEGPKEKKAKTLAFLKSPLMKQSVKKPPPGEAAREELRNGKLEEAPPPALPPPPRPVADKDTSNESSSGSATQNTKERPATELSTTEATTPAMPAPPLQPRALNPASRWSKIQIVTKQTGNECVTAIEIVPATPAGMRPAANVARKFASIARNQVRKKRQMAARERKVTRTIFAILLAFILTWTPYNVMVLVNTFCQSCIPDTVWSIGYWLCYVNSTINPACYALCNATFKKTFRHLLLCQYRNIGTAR

[6] = molecular target: T1, Muscarinic acetylcholine receptor M2; assay: Displacement of 4-(2-((1E,3E)-5-((E)-1-(6-((3,5-Bis((2-(3-(1-(4-(1-(2-oxo-2-(11-oxo-10,11-dihydro-5H-dibenzo[b,e][1,4]diazepin-5-yl)ethyl)piperidin-4-yl)butyl)-1H-imidazol-4-yl)propanamido)ethyl)carbamoyl)benzyl)amino)-6-oxohexyl)-3,3-dimethyl-5-sulfoindolin-2-ylidene)penta-1,3-dien-1-yl)-3,3-dimethyl-3H-indol-1-ium-1-yl)butane-1-sulfonate Tris(hydrotrifluoroacetate) fluorescent tracer from human muscarinic M2 receptor expressed in […] cells measured after 60 mins by Hoechst H33342 dye based confocal plate reader assay; format: cell-based
[7] = molecular target: T1, Muscarinic acetylcholine receptor M2; assay: Displacement of 4-(2-((1E,3E)-5-((E)-3,3-Dimethyl-1-(6-oxo-6-((2-(3-(1-(4-(1-(2-oxo-2-(11-oxo-10,11-dihydro-5H-dibenzo[b,e][1,4]diazepin-5-yl)ethyl)piperidin-4-yl)butyl)-1H-imidazol-4-yl)propanamido)ethyl)-amino)hexyl)-5-sulfoindolin-2-ylidene)penta-1,3-dien-1-yl)-3,3-dimethyl-3H-indol-1-ium-1-yl)butane-1-sulfonateHydrotrifluoroacetate fluorescent tracer from human muscarinic M2 receptor expressed in […] cells measured after 60 mins by Hoechst H33342 dye based confocal plate reader assay; format: cell-based
[8] = molecular target: T1, Muscarinic acetylcholine receptor M2; assay: Binding affinity to human muscarinic M2 receptor expressed in CHO-K9 cells incubated in dark measured after 60 mins by Hoechst H33342 dye based confocal plate reader assay; format: cell-based
How it was run: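 Live CHO-hMxR cells (M1 or M2) incubated with fluorescent ligand at 22 °C in the dark for 1 h, washed, then imaged at once by high-content confocal plate reader.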

[9] = molecular target: T1, Muscarinic acetylcholine receptor M2; assay: (§2) Antagonist activity at human muscarinic M2 receptor expressed in HEK293 cells co-expressing HA-Galphaq/i5 assessed as inhibition of carbachol-induced IP1 accumulation at 22 degree C pre-incubated for 180 mins followed by carbachol addition and further incubated at 37 degree C for 90 mins by HTRF assay; format: functional, cell-based
How it was run: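 HEK-hM2-Gαqi5-HA cells (transient transfection) preincubated with antagonist at 22 °C for 180 min, then carbachol 0.3 μM (≈EC80) added and incubation continued at 37 °C for 90 min. Readout is inhibition of IP1 accumulation as pIC50, mean ± SEM of n independent experiments, each in duplicate.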

[10] = molecular target: T5, Muscarinic acetylcholine receptor M2 (Homo sapiens) (UniProt P08172); assay: Agonist activity at human muscarinic M2 receptor expressed in HEK293 cells co-expressing HA-Galphaq/i5 assessed as induction of Galphaq/i5-mediated IP1 accumulation by HTRF assay; format: functional, cell-based
T5 sequence (whole entry): T1 sequence (P08172 whole entry)
How it was run: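 HEK-293 cells transiently co-transfected with hM2R and hybrid Gαqi5-HA, run in agonist mode at 37 °C; IP1 accumulation measured. Carbachol control from 14 independent experiments in duplicate; test ligands from three or four independent experiments in duplicate.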

[11] = molecular target: T4, Muscarinic acetylcholine receptor M4; assay: as §2, with “M4” for “M2”; format: functional, cell-based
[12] = molecular target: T1, Muscarinic acetylcholine receptor M2; assay: Antagonist activity at human muscarinic M2 receptor expressed in HEK293 cells co-expressing HA-Galphaq/i5 assessed as inhibition of carbachol-induced IP1 accumulation at 37 degree C pre-incubated for 30 mins followed by carbachol addition and measured after 60 mins by HTRF assay; format: functional, cell-based
[13] = molecular target: T5, Muscarinic acetylcholine receptor M2 (Homo sapiens); assay: Binding affinity to human muscarinic M2 receptor expressed in […] cells assessed as unspecific binding at Kd incubated in dark at 22 degree C for 2 hrs in presence of atropine by FACSCalibur flow cytometric saturation binding study relative to control; format: cell-based
[14] = molecular target: T1, Muscarinic acetylcholine receptor M2; assay: Binding affinity to human muscarinic M2 receptor expressed in […] cells incubated in dark at 22 degree C for 2 hrs by FACSCalibur flow cytometric saturation binding study; format: cell-based

NCCN1CCN(CCCCC2CCN(CC(=O)N3c4ccccc4NC(=O)c4ccccc43)CC2)CC1
Ki [1]: 0.000182 µM | Ki [2]: 0.145 µM | Ki [3]: 0.00589 µM | Ki [4]: 0.234 µM | Ki [5]: 0.000447 µM

NCCNC(=O)CCc1cn(CCCCC2CCN(CC(=O)N3c4ccccc4NC(=O)c4ccccc43)CC2)cn1
Ki [1]: 0.000589 µM

Cc1cc(/C=C/C=C/c2ccc(N(C)C)cc2)cc(C)[n+]1CCCCC1CCN(CC(=O)N2c3ccccc3NC(=O)c3ccccc32)CC1
Ki [1]: 0.017 µM | Ki [2]: 0.0851 µM | Ki [3]: 0.0309 µM | Ki [4]: 0.2 µM | Ki [5]: 0.0162 µM

CCC(=O)NCc1cc(C(=O)NCCNC(=O)CCc2cn(CCCCC3CCN(CC(=O)N4c5ccccc5NC(=O)c5ccccc54)CC3)cn2)cc(C(=O)NCCNC(=O)CCc2cn(CCCCC3CCN(CC(=O)N4c5ccccc5NC(=O)c5ccccc54)CC3)cn2)c1
Ki [6]: 0.000525 µM | Ki [7]: 0.000355 µM

NCCCCC1CCN(CC(=O)N2c3ccccc3NC(=O)c3ccccc32)CC1
Ki [1]: 0.0107 µM

Cc1cc(/C=C/C=C/c2ccc(N(C)C)cc2)cc(C)[n+]1CCN1CCN(CCCCC2CCN(CC(=O)N3c4ccccc4NC(=O)c4ccccc43)CC2)CC1
Ki [1]: 0.00302 µM | Ki [2]: 0.148 µM | Ki [3]: 0.0138 µM | Ki [4]: 0.389 µM | Ki [5]: 0.00955 µM

CC1(C)C(/C=C/C=C/C=C2/N(CCCCCC(=O)NCCN3CCN(CCCCC4CCN(CC(=O)N5c6ccccc6NC(=O)c6ccccc65)CC4)CC3)c3ccccc3C2(C)C)=[N+](CCCCS(=O)(=O)[O-])c2ccccc21
Ki [1]: 0.00135 µM | Ki [2]: 0.0676 µM | Kd ([8]; read-out: Kd): 0.0108 µM | Kd ([8]; read-out: pKd (converted)): 0.00871 µM | IC50 [9]: 0.0603 µM | Activity [10]: inactive | IC50 [11]: 0.0912 µM | Ki [3]: 0.01 µM | Ki [4]: 0.141 µM | IC50 [12]: 0.049 µM | Ki [5]: 0.00398 µM | Activity [13]: 10% | Kd ([14]; read-out: Kd): 0.002 µM | Kd ([14]; read-out: pKd (converted)): 0.00257 µM
